Test results as given in ChEMBL document CHEMBL4732088, “Identification and optimization of piperlongumine analogues as potential antioxidant and anti-inflammatory agents via activation of Nrf2” (Eur J Med Chem, 2021).
Activity calls are given as the source filed them. The calls are words filed in the database; no cut-off is given here.

Key:
PC-12 [1] = assay: Neuroprotective activity against H2O2-induced cell damage in rat PC12 cells preincubated for 24 hrs followed by H2O2 treatment by MTT assay; assay type: functional, cell-based; conditions: dose 5-20 µM
In short: (§1)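 PC12 cells pretreated 24 h with compound (5, 10, 20 μM), then H₂O₂ (200 μM) or 6-OHDA (150 μM); viability by MTT; mean ± SD, three independent experiments.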

PC-12 [2] = assay: Neuroprotective activity against 6-OHDA-induced cell damage in rat PC12 cells preincubated for 24 hrs followed by 6-OHDA treatment by MTT assay; assay type: functional, cell-based; conditions: dose 5-20 µM; in short: as §1
PC-12 [3] = assay: Cytoprotective activity against H2O2-induced neurotoxicity in rat PC12 cells assessed as reduction in LDH release at 5 to 20 uM preincubated for 24 hrs followed by H2O2 treatment by LDH assay; assay type: functional, cell-based; conditions: dose 5-20 µM
In short: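 PC12 cells pretreated with compound (5, 10, 20 μM) for 24 h, then H₂O₂ or 6-OHDA; membrane damage read as LDH leakage; mean ± SD of three independent experiments.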

PC-12 [4] = assay: Protection against H2O2-induced mitochondrial dysfunction in rat PC12 cells assessed as change in mitochondrial membrane potential loss at 5 uM pretreated with compound followed by H2O2 addition by JC-1 staining based flow cytometry (reference value: 21.3 %); assay type: functional
In short: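 Mitochondrial membrane potential in PC12 cells pretreated with compound (5, 10, 20 μM), then exposed to H₂O₂ (200 μM) or 6-OHDA (150 μM). JC-1 staining, red-to-green fluorescence shift read by flow cytometry. Mean ± SD, n = 3.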

PC-12 [5] = assay: Protection against H2O2-induced apoptosis in rat PC12 cells assessed as late apoptotic cells at 5 uM incubated for 24 hrs by annexin V FITC/propidium iodide staining based flow cytometry (reference value: 16.2 %); assay type: functional
PC-12 [6] = assay: Protection against H2O2-induced apoptosis in rat PC12 cells assessed as late apoptotic cells at 10 uM incubated for 24 hrs by annexin V FITC/propidium iodide staining based flow cytometry (reference value: 16.2 %); assay type: functional
PC-12 [7] = assay: Protection against H2O2-induced apoptosis in rat PC12 cells assessed as necrotic cells at 20 uM incubated for 24 hrs by annexin V FITC/propidium iodide staining based flow cytometry (reference value: 0.6 %); assay type: functional
PC-12 [8] = assay: Protection against 6-OHDA-induced apoptosis in rat PC12 cells assessed as early apoptotic cells at 10 uM incubated for 24 hrs by annexin V FITC/propidium iodide staining based flow cytometry (reference value: 19.2 %); assay type: functional
PC-12 [9] = assay: Protection against 6-OHDA-induced apoptosis in rat PC12 cells assessed as necrotic cells at 10 uM incubated for 24 hrs by annexin V FITC/propidium iodide staining based flow cytometry (reference value: 1.1 %); assay type: functional
PC-12 [10] = assay: Protection against 6-OHDA-induced apoptosis in rat PC12 cells assessed as early apoptotic cells at 20 uM incubated for 24 hrs by annexin V FITC/propidium iodide staining based flow cytometry (reference value: 19.2 %); assay type: functional
PC-12 [11] = assay: Prevention of 6-OHDA-induced calcium overload in rat PC12 cells assessed as reduction in intracellular free calcium by measuring mean fluorescence intensity at 10 uM pretreated with compound followed by 6-OHDA addition measured after 24 hrs by Fluo-3AM based fluorescence assay (reference value: 6708.18%); assay type: functional
[12] = target: T1, Nuclear factor erythroid 2-related factor 2 (Rattus norvegicus) (UniProt O54968); assay: Activation of Nrf2 in rat PC12 cells assessed as increase in Nrf2 protein level at 20 uM after 3 hrs by Western blot analysis; assay type: cell-based; conditions: PC-12, filed as activator
T1 sequence (whole entry): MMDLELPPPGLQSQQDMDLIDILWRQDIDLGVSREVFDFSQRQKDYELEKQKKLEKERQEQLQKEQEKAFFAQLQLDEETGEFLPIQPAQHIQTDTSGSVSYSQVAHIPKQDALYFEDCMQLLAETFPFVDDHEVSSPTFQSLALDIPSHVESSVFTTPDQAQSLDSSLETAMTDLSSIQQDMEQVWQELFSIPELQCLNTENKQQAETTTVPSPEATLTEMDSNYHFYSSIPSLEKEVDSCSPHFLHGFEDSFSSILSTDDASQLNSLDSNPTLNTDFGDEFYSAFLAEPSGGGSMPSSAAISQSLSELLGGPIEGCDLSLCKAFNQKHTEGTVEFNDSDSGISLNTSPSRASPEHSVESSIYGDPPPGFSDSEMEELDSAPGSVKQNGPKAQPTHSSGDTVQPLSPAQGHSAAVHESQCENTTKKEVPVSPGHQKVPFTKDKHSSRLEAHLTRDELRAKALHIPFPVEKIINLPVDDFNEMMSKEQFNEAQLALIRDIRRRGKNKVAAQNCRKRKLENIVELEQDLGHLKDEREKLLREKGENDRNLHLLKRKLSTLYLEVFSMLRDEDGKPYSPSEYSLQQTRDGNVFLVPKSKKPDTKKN

[13] = target: T1, Nuclear factor erythroid 2-related factor 2 (Rattus norvegicus); assay: Activation of Nrf2 in rat PC12 cells assessed as increase in TrxR1 protein level after 24 hrs by Western blot analysis; assay type: cell-based; conditions: PC-12, filed as activator, dose 5-20 µM
In short: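 PC12 cells treated with compound for 24 h at rising concentrations; NQO1, HO-1, TrxR1, GCLM, GCLC protein detected by Western blot.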

PC-12 [14] = assay: Neuroprotective activity against H2O2-induced cell death in rat PC12 cells assessed as cell viability at 20 uM preincubated for 30 mins in presence of ZNPP followed by H2O2 stimulation and measured after 24 hrs by MTT assay; assay type: functional, cell-based; conditions: time 24.5 hrs
In short: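 PC12 cells incubated 30 min with compound (20 μM) plus brusatol (10 nM) or ZnPP (10 nM), then insult for 24 h (H₂O₂ stated as 150 μM); viability by MTT.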

[15] = Effective permeability of compound by PAMPA-BBB assay; assay type: ADME; conditions: read-out: Peff
BV-2 = assay: Antiinflammatory activity in mouse BV2 cells transfected with control siRNA assessed as reduction in LPS-induced NO production at 20 uM pretreated with compound followed by LPS stimulation for 18 hrs

CCN(C)C(=O)N1CCN(C(=O)/C=C/c2ccc(F)cc2)C1=O
Activity (PC-12 [1]): Dose-dependent effect
Activity (PC-12 [2]): Dose-dependent effect
Activity (PC-12 [3]): Active
Activity (PC-12 [4]): 13.2%
Activity (PC-12 [5]): 9.9%
Activity (PC-12 [6]): 5.3%
Activity (PC-12 [7]): 0.3%
Activity (PC-12 [8]): 7.4%
Activity (PC-12 [9]): 1%
Activity (PC-12 [10]): 5.2%
Flu intensity (PC-12 [11]): 4204.33
Activity [12]: Active
Activity [13]: Dose-dependent effect
Activity (PC-12 [14]): inactive
Papp [15]: 6.78 ×10⁻⁶ cm/s
Activity (BV-2): Active
